Source: ChEMBL document CHEMBL1121612, “Ivermectin, a new broad-spectrum antiparasitic agent” (1980)

What was measured:
Assay type in all cases: functional
Ovis aries [1] = test: Activity against adult gastrointestinal helminths of experimentally infected sheep on oral administration of Trichostrongylus axei at 3.0 mg/kg.
In short: (§1)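 Sheep were given the compound orally, each at one dose, with concurrent experimental infections of six adult gastrointestinal nematode species. Efficacy against adult worms was recorded as a categorical score for each species.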

Ovis aries [2] = test: Activity against adult gastrointestinal helminths of experimentally infected sheep on oral administration of Oesophagostomum columbianum at 3.0 mg/kg.; in short: as §1
Ovis aries [3] = test: Activity against adult gastrointestinal helminths of experimentally infected sheep on oral administration of Ostertagia circumcincta at 3.0 mg/kg; 75-90; in short: as §1
Ovis aries [4] = test: Activity against adult gastrointestinal helminths of experimentally infected sheep on oral administration of Trichostrongylus colubriformis at 3.0 mg/kg.
In short: (§2)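 Sheep were given the compound orally, each at one dose, with experimental infections of six gastrointestinal nematode species. The Haemonchus contortus and Trichostrongylus colubriformis strains were benzimidazole-resistant. Efficacy against adult worms was recorded as a categorical score.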

Ovis aries [5] = test: Activity against adult gastrointestinal helminths of experimentally infected sheep on oral administration of Haemonchus contortus at 3.0 mg/kg; 50-74; in short: as §2
Ovis aries [6] = test: Activity against adult gastrointestinal helminths of experimentally infected sheep on oral administration of Cooperia species at 3.0 mg/kg; 50-74; in short: as §1
Ovis aries [7] = test: Activity against adult gastrointestinal helminths of experimentally infected sheep on oral administration of Oesophagostomum columbianum at 0.2 mg/kg.; in short: as §1
Ovis aries [8] = test: Activity against adult gastrointestinal helminths of experimentally infected sheep on oral administration of Ostertagia circumcincta at 0.2 mg/kg.; in short: as §1
Ovis aries [9] = test: Activity against adult gastrointestinal helminths of experimentally infected sheep on oral administration of Trichostrongylus colubriformis at 0.2 mg/kg.; in short: as §2
Ovis aries [10] = test: Activity against adult gastrointestinal helminths of experimentally infected sheep on oral administration of Trichostrongylus axei at 0.2 mg/kg; 50-74; in short: as §1
Ovis aries [11] = test: Activity against adult gastrointestinal helminths of experimentally infected sheep on oral administration of Haemonchus contortus at 0.2 mg/kg.; in short: as §2
Ovis aries [12] = test: Activity against adult gastrointestinal helminths of experimentally infected sheep on oral administration of Cooperia species at 0.2 mg/kg.; in short: as §1
Ovis aries [13] = test: Activity against adult gastrointestinal helminths of experimentally infected sheep on oral administration of Oesophagostomum columbianum at 0.3 mg/kg.; in short: as §1
Ovis aries [14] = test: Activity against adult gastrointestinal helminths of experimentally infected sheep on oral administration of Ostertagia circumcincta at 0.3 mg/kg.; in short: as §1
Ovis aries [15] = test: Activity against adult gastrointestinal helminths of experimentally infected sheep on oral administration of Trichostrongylus colubriformis at 0.3 mg/kg.; in short: as §2
Ovis aries [16] = test: Activity against adult gastrointestinal helminths of experimentally infected sheep on oral administration of Trichostrongylus axei at 0.3 mg/kg.; in short: as §1
Ovis aries [17] = test: Activity against adult gastrointestinal helminths of experimentally infected sheep on oral administration of Haemonchus contortus at 0.3 mg/kg.; in short: as §2
Ovis aries [18] = test: Activity against adult gastrointestinal helminths of experimentally infected sheep on oral administration of Cooperia species at 0.3 mg/kg; 75-90; in short: as §1
Ovis aries [19] = test: Activity against adult gastrointestinal helminths of experimentally infected sheep on oral administration of Ostertagia circumcincta at 0.3 mg/kg; 75-90; in short: as §1
Ovis aries [20] = test: Activity against adult gastrointestinal helminths of experimentally infected sheep on oral administration of Trichostrongylus colubriformis at 0.3 mg/kg; 50-74; in short: as §2
Ovis aries [21] = test: Activity against adult gastrointestinal helminths of experimentally infected sheep on oral administration of Cooperia species at 0.3 mg/kg.; in short: as §1
Ovis aries [22] = test: Activity against adult gastrointestinal helminths of experimentally infected sheep on oral administration of Ostertagia circumcincta at 0.05 mg/kg.
Ovis aries [23] = test: Activity against adult gastrointestinal helminths of experimentally infected sheep on oral administration of Trichostrongylus colubriformis at 0.05 mg/kg.
In short: (§3)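 Sheep were experimentally infected with benzimidazole-resistant isolates of this species among six gastrointestinal helminths and dosed orally. Efficacy against the adult worms was scored per species.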

Ovis aries [24] = test: Activity against adult gastrointestinal helminths of experimentally infected sheep on oral administration of Trichostrongylus axei at 0.05 mg/kg.
Ovis aries [25] = test: Activity against adult gastrointestinal helminths of experimentally infected sheep on oral administration of Oesophagostomum columbianum at 0.05 mg/kg.
Ovis aries [26] = test: Activity against adult gastrointestinal helminths of experimentally infected sheep on oral administration of Cooperia species at 0.05 mg/kg.
Ovis aries [27] = test: Activity against adult gastrointestinal helminths of experimentally infected sheep on oral administration of Haemonchus contortus at 0.05 mg/kg.; in short: as §3
Ovis aries [28] = test: Activity against adult gastrointestinal helminths of experimentally infected sheep on oral administration of Oesophagostomum columbianum at 0.1 mg/kg.; in short: as §1
Ovis aries [29] = test: Activity against adult gastrointestinal helminths of experimentally infected sheep on oral administration of Ostertagia circumcincta at 0.1 mg/kg; 75-90; in short: as §1
Ovis aries [30] = test: Activity against adult gastrointestinal helminths of experimentally infected sheep on oral administration of Trichostrongylus colubriformis at 0.1 mg/kg.; in short: as §2
Ovis aries [31] = test: Activity against adult gastrointestinal helminths of experimentally infected sheep on oral administration of Trichostrongylus axei at 0.1 mg/kg.; in short: as §1
Ovis aries [32] = test: Activity against adult gastrointestinal helminths of experimentally infected sheep on oral administration of Haemonchus contortus at 0.1 mg/kg; 75-90; in short: as §2
Ovis aries [33] = test: Activity against adult gastrointestinal helminths of experimentally infected sheep on oral administration of Cooperia species at 0.1 mg/kg; 75-90; in short: as §1
Ovis aries [34] = test: Activity against adult gastrointestinal helminths of experimentally infected sheep on oral administration of Ostertagia circumcincta at 0.1 mg/kg.; in short: as §1
Ovis aries [35] = test: Activity against adult gastrointestinal helminths of experimentally infected sheep on oral administration of Cooperia species at 0.1 mg/kg.; in short: as §1
Ovis aries [36] = test: Activity against adult gastrointestinal helminths of experimentally infected sheep on oral administration of Haemonchus contortus at 0.1 mg/kg.; in short: as §2
Ovis aries [37] = test: Activity against adult gastrointestinal helminths of experimentally infected sheep on oral administration of Oesophagostomum columbianum at 0.15 mg/kg.; in short: as §1
Ovis aries [38] = test: Activity against adult gastrointestinal helminths of experimentally infected sheep on oral administration of Ostertagia circumcincta at 0.15 mg/kg; 75-90; in short: as §1
Ovis aries [39] = test: Activity against adult gastrointestinal helminths of experimentally infected sheep on oral administration of Trichostrongylus colubriformis at 0.15 mg/kg.; in short: as §2
Ovis aries [40] = test: Activity against adult gastrointestinal helminths of experimentally infected sheep on oral administration of Trichostrongylus axei at 0.15 mg/kg.; in short: as §1
Ovis aries [41] = test: Activity against adult gastrointestinal helminths of experimentally infected sheep on oral administration of Haemonchus contortus at 0.15 mg/kg 75-90; in short: as §2
Ovis aries [42] = test: Activity against adult gastrointestinal helminths of experimentally infected sheep on oral administration of Cooperia species at 0.15 mg/kg.; in short: as §1
Ovis aries [43] = test: Activity against adult gastrointestinal helminths of experimentally infected sheep on oral administration of Trichostrongylus axei at 0.2 mg/kg.; in short: as §1

CC1=C[C@H]2C(=O)O[C@H]3C[C@@H](C/C=C(\C)[C@@H](O)[C@@H](C)/C=C/C=C4\CO[C@H]([C@@H]1O)[C@@]42O)O[C@@]1(CC[C@H](C)[C@@H](C(C)C)O1)C3
Efficacy (Ovis aries [1]): >90%
Efficacy (Ovis aries [2]): >90%
Efficacy (Ovis aries [3]): 75%
Efficacy (Ovis aries [4]): >90%
Efficacy (Ovis aries [5]): 50%
Efficacy (Ovis aries [6]): 50%

CO[C@H]1C[C@H](O[C@H]2[C@H](C)O[C@@H](O[C@@H]3/C(C)=C/C[C@@H]4C[C@@H](C[C@]5(CC[C@H](C)[C@@H](C(C)C)O5)O4)OC(=O)[C@@H]4CC(C)[C@@H](O)[C@H]5OC/C(=C\C=C\[C@@H]3C)[C@]54O)C[C@@H]2OC)O[C@@H](C)[C@@H]1O (stereo not given in full)
Efficacy (Ovis aries [7]): >90%
Efficacy (Ovis aries [8]): <50%
Efficacy (Ovis aries [9]): <50%
Efficacy (Ovis aries [10]): 50%
Efficacy (Ovis aries [11]): <50%
Efficacy (Ovis aries [12]): <50%

CO[C@H]1C[C@H](O[C@@H]2/C(C)=C/C[C@@H]3C[C@@H](C[C@]4(CC[C@H](C)[C@@H](C(C)C)O4)O3)OC(=O)[C@@H]3C=C(C)[C@@H](O)[C@H]4OC/C(=C\C=C\[C@@H]2C)[C@]43O)O[C@@H](C)[C@@H]1O
Efficacy (Ovis aries [13]): >90%
Efficacy (Ovis aries [14]): >90%
Efficacy (Ovis aries [15]): >90%
Efficacy (Ovis aries [16]): >90%
Efficacy (Ovis aries [17]): >90%
Efficacy (Ovis aries [18]): 75%

CC[C@H](C)[C@H]1O[C@]2(CC[C@@H]1C)C[C@@H]1C[C@@H](C/C=C(\C)[C@@H](O[C@H]3C[C@H](OC)[C@@H](O[C@H]4C[C@H](OC)[C@@H](O)[C@H](C)O4)[C@H](C)O3)[C@@H](C)/C=C/C=C3\CO[C@@H]4[C@H](OC)C(C)=C[C@@H](C(=O)O1)[C@]34O)O2
Efficacy (Ovis aries [13]): >90%
Efficacy (Ovis aries [19]): 75%
Efficacy (Ovis aries [20]): 50%
Efficacy (Ovis aries [16]): <50%
Efficacy (Ovis aries [17]): >90%
Efficacy (Ovis aries [21]): <50%

CC[C@H](C)[C@H]1O[C@]2(C=C[C@@H]1C)C[C@@H]1C[C@@H](C/C=C(\C)[C@@H](O[C@H]3C[C@H](OC)[C@@H](O[C@H]4C[C@H](OC)[C@@H](O)[C@H](C)O4)[C@H](C)O3)[C@@H](C)/C=C/C=C3\CO[C@@H]4[C@H](O)C(C)=C[C@@H](C(=O)O1)[C@]34O)O2 [ABAMECTIN COMPONENT B1A]
Efficacy (Ovis aries [22]): >90%
Efficacy (Ovis aries [23]): >90%
Efficacy (Ovis aries [24]): >90%
Efficacy (Ovis aries [25]): >90%
Efficacy (Ovis aries [26]): >90%
Efficacy (Ovis aries [27]): >90%

CC[C@H](C)[C@H]1O[C@]2(C=C[C@@H]1C)C[C@@H]1C[C@@H](C/C=C(\C)[C@@H](OC3CC(OC)C(OC4CC(OC)C(O)C(C)O4)C(C)O3)[C@@H](C)/C=C/C=C3\CO[C@@H]4[C@H](OC)C(C)=C[C@@H](C(=O)O1)[C@]34O)O2 (stereo not given in full) [AVERMECTIN A1]
Efficacy (Ovis aries [28]): <50%
Efficacy (Ovis aries [29]): 75%
Efficacy (Ovis aries [30]): <50%
Efficacy (Ovis aries [31]): <50%
Efficacy (Ovis aries [32]): 75%
Efficacy (Ovis aries [33]): 75%

CC[C@H](C)[C@H]1O[C@]2(CC(O)[C@@H]1C)C[C@@H]1C[C@@H](C/C=C(\C)[C@@H](OC3CC(OC)C(OC4CC(OC)C(O)C(C)O4)C(C)O3)[C@@H](C)/C=C/C=C3\CO[C@@H]4[C@H](OC)C(C)=C[C@@H](C(=O)O1)[C@]34O)O2 (stereo not given in full) [AVERMECTIN A2]
Efficacy (Ovis aries [28]): >90%
Efficacy (Ovis aries [34]): >90%
Efficacy (Ovis aries [30]): >90%
Efficacy (Ovis aries [31]): >90%
Efficacy (Ovis aries [35]): <50%
Efficacy (Ovis aries [36]): >90%

COC1CC(O[C@@H]2/C(C)=C/C[C@@H]3C[C@@H](C[C@]4(C=C[C@H](C)[C@@H](C(C)C)O4)O3)OC(=O)[C@@H]3C=C(C)[C@@H](O)[C@H]4OC/C(=C\C=C\[C@@H]2C)[C@]43O)OC(C)C1O (stereo not given in full) [AVERMECTIN B1 MONOSACCHARIDE]
Efficacy (Ovis aries [37]): <50%
Efficacy (Ovis aries [38]): 75%
Efficacy (Ovis aries [39]): >90%
Efficacy (Ovis aries [40]): >90%
Efficacy (Ovis aries [41]): 75%
Efficacy (Ovis aries [42]): >90%

COC1CC(O[C@@H]2/C(C)=C/C[C@@H]3C[C@@H](C[C@]4(CC(O)[C@H](C)[C@@H](C(C)C)O4)O3)OC(=O)[C@@H]3C=C(C)[C@@H](O)[C@H]4OC/C(=C\C=C\[C@@H]2C)[C@]43O)OC(C)C1O (stereo not given in full) [AVERMECTIN B2 MONOSACCHARIDE]
Efficacy (Ovis aries [7]): >90%
Efficacy (Ovis aries [8]): 50%
Efficacy (Ovis aries [9]): >90%
Efficacy (Ovis aries [43]): >90%
Efficacy (Ovis aries [11]): 50%
Efficacy (Ovis aries [12]): >90%

COC1CC(OC2C(C)OC(O[C@@H]3/C(C)=C/C[C@@H]4C[C@@H](C[C@]5(CC(O)[C@H](C)[C@@H](C(C)C)O5)O4)OC(=O)[C@@H]4C=C(C)[C@@H](O)[C@H]5OC/C(=C\C=C\[C@@H]3C)[C@]54O)CC2OC)OC(C)C1O (stereo not given in full) [AVERMECTIN B2]
Efficacy (Ovis aries [28]): >90%
Efficacy (Ovis aries [34]): >90%
Efficacy (Ovis aries [30]): >90%
Efficacy (Ovis aries [31]): >90%
Efficacy (Ovis aries [35]): >90%
Efficacy (Ovis aries [36]): <50%
